Reference: ChEMBL document CHEMBL5724801, “EUbOPEN Chemogenomics Library - Multiplex” (2024)
Values joined by “and” are separate entries in the source; they are usually repeats but may differ in a detail not shown here. Identical values can stand only once.

Test system: Fibroblast
Assay: Multiplex assay against human fibroblast
Assay type: toxicity, cell-based
Summary of the method: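 Tubulin, mitochondrial-mass and membrane-permeability phenotypes are per cents of healthy-nucleus cells. Cells were gated by CellPathfinder machine learning into Hoechst high-intensity objects or normal cells, normal cells into healthy, pyknosed or fragmented nuclei, and pyknosed cells into mitotic or apoptotic. Before that, live cells stained at seeding with Hoechst33342, BioTracker Green Microtubule Cytoskeleton Dye, MitoTracker Red and Annexin V Alexa Fluor 680 were imaged on a CQ1 microscope at 37°C and 5% CO2 after compound addition.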

[1] = 12 h, 1 µM, compound concentration 1 uM
[2] = 12 h, 10 µM, compound concentration 10 uM
[3] = 24 h, 1 µM, compound concentration 1 uM
[4] = 24 h, 10 µM, compound concentration 10 uM
[5] = 48 h, 1 µM, compound concentration 1 uM
[6] = 48 h, 10 µM, compound concentration 10 uM

SMILES: O=C(O)CCC/C=C\CC1C(O)CC(O)C1/C=C/C(O)COc1cccc(Cl)c1 (stereo not given) [CLOPROSTENOL]
- Population Apoptotic (%) [1]: 41% and 20%
- Population Fragmented Nuclei (%) [1]: 15% and 22%
- Population Healthy Nuclei (%) [1]: 68% and 52%
- Population Hoechst High Intensity Objects (%) [1]: 0% and 2%
- Population Membrane Permeable-Phenotype (%) [1]: 0% and 8%
- Population Mitochondria Different-Phenotype (%) [1]: 2%
- Population Mitotic Cells (%) [1]: 58% and 80%
- Population Normal (%) [1]: 100% and 97%
- Population Pyknosed Nuclei (%) [1]: 15% and 25%
- Population Tubulin-Different-Phenotype (%) [1]: 22% and 52%
- Total Cell Count [1]: 153 and 141
- Population Apoptotic (%) [2]: 38% and 23%
- Population Fragmented Nuclei (%) [2]: 23%
- Population Healthy Nuclei (%) [2]: 58% and 43%
- Population Hoechst High Intensity Objects (%) [2]: 12% and 4%
- Population Membrane Permeable-Phenotype (%) [2]: 0% and 11%
- Population Mitochondria Different-Phenotype (%) [2]: 4% and 9%
- Population Mitotic Cells (%) [2]: 61% and 76%
- Population Normal (%) [2]: 87% and 95%
- Population Pyknosed Nuclei (%) [2]: 18% and 34%
- Population Tubulin-Different-Phenotype (%) [2]: 31% and 53%
- Total Cell Count [2]: 212 and 105
- Population Apoptotic (%) [3]: 41% and 18%
- Population Fragmented Nuclei (%) [3]: 19% and 27%
- Population Healthy Nuclei (%) [3]: 62% and 49%
- Population Hoechst High Intensity Objects (%) [3]: 0% and 3%
- Population Membrane Permeable-Phenotype (%) [3]: 1% and 7%
- Population Mitochondria Different-Phenotype (%) [3]: 3% and 5%
- Population Mitotic Cells (%) [3]: 58% and 81%
- Population Normal (%) [3]: 99% and 96%
- Population Pyknosed Nuclei (%) [3]: 18% and 23%
- Population Tubulin-Different-Phenotype (%) [3]: 26% and 53%
- Total Cell Count [3]: 161 and 144
- Population Apoptotic (%) [4]: 41% and 59%
- Population Fragmented Nuclei (%) [4]: 24% and 28%
- Population Healthy Nuclei (%) [4]: 57% and 50%
- Population Hoechst High Intensity Objects (%) [4]: 12% and 3%
- Population Membrane Permeable-Phenotype (%) [4]: 2% and 7%
- Population Mitochondria Different-Phenotype (%) [4]: 3%
- Population Mitotic Cells (%) [4]: 58% and 40%
- Population Normal (%) [4]: 87% and 96%
- Population Pyknosed Nuclei (%) [4]: 18% and 21%
- Population Tubulin-Different-Phenotype (%) [4]: 24% and 57%
- Total Cell Count [4]: 218 and 107
- Population Apoptotic (%) [5]: 65% and 36%
- Population Fragmented Nuclei (%) [5]: 21% and 37%
- Population Healthy Nuclei (%) [5]: 59% and 43%
- Population Hoechst High Intensity Objects (%) [5]: 2% and 3%
- Population Membrane Permeable-Phenotype (%) [5]: 2% and 12%
- Population Mitochondria Different-Phenotype (%) [5]: 2% and 10%
- Population Mitotic Cells (%) [5]: 34% and 64%
- Population Normal (%) [5]: 97% and 96%
- Population Pyknosed Nuclei (%) [5]: 19% and 18%
- Population Tubulin-Different-Phenotype (%) [5]: 25% and 63%
- Total Cell Count [5]: 156 and 137
- Population Apoptotic (%) [6]: 46% and 55%
- Population Fragmented Nuclei (%) [6]: 25% and 41%
- Population Healthy Nuclei (%) [6]: 57% and 49%
- Population Hoechst High Intensity Objects (%) [6]: 13% and 8%
- Population Membrane Permeable-Phenotype (%) [6]: 0% and 4%
- Population Mitochondria Different-Phenotype (%) [6]: 2% and 4%
- Population Mitotic Cells (%) [6]: 53% and 44%
- Population Normal (%) [6]: 86% and 91%
- Population Pyknosed Nuclei (%) [6]: 16% and 9%
- Population Tubulin-Different-Phenotype (%) [6]: 30% and 61%
- Total Cell Count [6]: 205 and 108

SMILES: Cc1cc(C(C#N)c2ccc(Cl)cc2)c(Cl)cc1NC(=O)c1cc(I)cc(I)c1O (stereo not given) [CLOSANTEL]
- Population Fragmented Nuclei (%) [1]: 11% and 4.88%
- Population Healthy Nuclei (%) [1]: 69% and 80%
- Population Hoechst High Intensity Objects (%) [1]: 0%
- Population Membrane Permeable-Phenotype (%) [1]: 3.62% and 2.44%
- Population Mitochondria Different-Phenotype (%) [1]: 10.14% and 4.88%
- Population Mitotic Cells (%) [1]: 97.5% and 87.1%
- Population Normal (%) [1]: 100%
- Population Pyknosed Nuclei (%) [1]: 20% and 15.12%
- Population Tubulin-Different-Phenotype (%) [1]: 11.59%
- Total Cell Count [1]: 200 and 205
- Population Fragmented Nuclei (%) [2]: 14.05% and 6.49%
- Population Healthy Nuclei (%) [2]: 60.33% and 78.38%
- Population Hoechst High Intensity Objects (%) [2]: 0%
- Population Membrane Permeable-Phenotype (%) [2]: 3.42% and 2.76%
- Population Mitochondria Different-Phenotype (%) [2]: 8.22% and 6.21%
- Population Mitotic Cells (%) [2]: 95.16% and 78.57%
- Population Normal (%) [2]: 100%
- Population Pyknosed Nuclei (%) [2]: 25.62% and 15.14%
- Population Tubulin-Different-Phenotype (%) [2]: 12.33% and 14.48%
- Total Cell Count [2]: 242 and 185
- Population Apoptotic (%) [3]: 11.76% and 28.57%
- Population Fragmented Nuclei (%) [3]: 7.66% and 4.52%
- Population Healthy Nuclei (%) [3]: 77.03% and 88.44%
- Population Hoechst High Intensity Objects (%) [3]: 0%
- Population Membrane Permeable-Phenotype (%) [3]: 1.17% and 0.57%
- Population Mitochondria Different-Phenotype (%) [3]: 7.6% and 4.55%
- Population Mitotic Cells (%) [3]: 88.24% and 71.43%
- Population Normal (%) [3]: 100%
- Population Pyknosed Nuclei (%) [3]: 15.32% and 7.04%
- Population Tubulin-Different-Phenotype (%) [3]: 12.28% and 13.07%
- Total Cell Count [3]: 222 and 199
- Population Apoptotic (%) [4]: 10.53% and 22.73%
- Population Fragmented Nuclei (%) [4]: 9.54% and 3.72%
- Population Healthy Nuclei (%) [4]: 74.69% and 84.57%
- Population Hoechst High Intensity Objects (%) [4]: 0%
- Population Membrane Permeable-Phenotype (%) [4]: 2.22% and 2.52%
- Population Mitochondria Different-Phenotype (%) [4]: 3.89% and 5.03%
- Population Mitotic Cells (%) [4]: 89.47% and 77.27%
- Population Normal (%) [4]: 100%
- Population Pyknosed Nuclei (%) [4]: 15.77% and 11.7%
- Population Tubulin-Different-Phenotype (%) [4]: 12.78% and 13.84%
- Total Cell Count [4]: 241 and 188
- Population Apoptotic (%) [5]: 35.29% and 17.65%
- Population Fragmented Nuclei (%) [5]: 10.13% and 6.91%
- Population Healthy Nuclei (%) [5]: 82.38% and 85.25%
- Population Hoechst High Intensity Objects (%) [5]: 0%
- Population Membrane Permeable-Phenotype (%) [5]: 1.07% and 1.62%
- Population Mitotic Cells (%) [5]: 64.71% and 82.35%
- Population Normal (%) [5]: 100%
- Population Pyknosed Nuclei (%) [5]: 7.49% and 7.83%
- Population Tubulin-Different-Phenotype (%) [5]: 8.02% and 14.05%
- Total Cell Count [5]: 227 and 217
- Population Apoptotic (%) [6]: 33.33% and 66.67%
- Population Fragmented Nuclei (%) [6]: 6.69% and 4.66%
- Population Healthy Nuclei (%) [6]: 88.85% and 92.23%
- Population Hoechst High Intensity Objects (%) [6]: 0%
- Population Membrane Permeable-Phenotype (%) [6]: 0.84% and 3.93%
- Population Mitochondria Different-Phenotype (%) [6]: 12.13% and 3.93%
- Population Mitotic Cells (%) [6]: 66.67% and 33.33%
- Population Normal (%) [6]: 100%
- Population Pyknosed Nuclei (%) [6]: 4.46% and 3.11%
- Population Tubulin-Different-Phenotype (%) [6]: 5.02% and 12.36%
- Total Cell Count [6]: 269 and 193

SMILES: CC1(COc2ccc3c(c2)ncn3-c2ccc3cccc(N4CCC(N)CC4)c3n2)COC1 [CRENOLANIB]
- Population Fragmented Nuclei (%) [1]: 27% and 33%
- Population Healthy Nuclei (%) [1]: 60% and 47%
- Population Hoechst High Intensity Objects (%) [1]: 2% and 4%
- Population Membrane Permeable-Phenotype (%) [1]: 0% and 7%
- Population Mitochondria Different-Phenotype (%) [1]: 4% and 9%
- Population Mitotic Cells (%) [1]: 38% and 81%
- Population Normal (%) [1]: 97% and 95%
- Population Pyknosed Nuclei (%) [1]: 12% and 18%
- Population Tubulin-Different-Phenotype (%) [1]: 48% and 67%
- Population Apoptotic (%) [2]: 33% and 34%
- Population Fragmented Nuclei (%) [2]: 21% and 29%
- Population Healthy Nuclei (%) [2]: 48% and 40%
- Population Hoechst High Intensity Objects (%) [2]: 4% and 13%
- Population Membrane Permeable-Phenotype (%) [2]: 2% and 6%
- Population Mitochondria Different-Phenotype (%) [2]: 6% and 9%
- Population Mitotic Cells (%) [2]: 66% and 65%
- Population Normal (%) [2]: 95% and 86%
- Population Pyknosed Nuclei (%) [2]: 30%
- Population Tubulin-Different-Phenotype (%) [2]: 43% and 48%
- Population Apoptotic (%) [3]: 92% and 50%
- Population Fragmented Nuclei (%) [3]: 29% and 41%
- Population Healthy Nuclei (%) [3]: 60% and 48%
- Population Hoechst High Intensity Objects (%) [3]: 0% and 1%
- Population Membrane Permeable-Phenotype (%) [3]: 0% and 4%
- Population Mitochondria Different-Phenotype (%) [3]: 9%
- Population Normal (%) [3]: 99% and 98%
- Population Pyknosed Nuclei (%) [3]: 9% and 10%
- Population Tubulin-Different-Phenotype (%) [3]: 61% and 63%
- Population Apoptotic (%) [4]: 36% and 34%
- Population Fragmented Nuclei (%) [4]: 23% and 25%
- Population Healthy Nuclei (%) [4]: 51% and 46%
- Population Hoechst High Intensity Objects (%) [4]: 16% and 17%
- Population Membrane Permeable-Phenotype (%) [4]: 0% and 6%
- Population Mitochondria Different-Phenotype (%) [4]: 8% and 6%
- Population Mitotic Cells (%) [4]: 63% and 65%
- Population Normal (%) [4]: 83% and 82%
- Population Pyknosed Nuclei (%) [4]: 24% and 28%
- Population Tubulin-Different-Phenotype (%) [4]: 23% and 38%
- Population Fragmented Nuclei (%) [5]: 32% and 44%
- Population Healthy Nuclei (%) [5]: 60% and 44%
- Population Hoechst High Intensity Objects (%) [5]: 1% and 0%
- Population Membrane Permeable-Phenotype (%) [5]: 0% and 5%
- Population Mitochondria Different-Phenotype (%) [5]: 8% and 7%
- Population Normal (%) [5]: 98% and 99%
- Population Pyknosed Nuclei (%) [5]: 7% and 12%
- Population Tubulin-Different-Phenotype (%) [5]: 55% and 74%
- Population Apoptotic (%) [6]: 42% and 37%
- Population Fragmented Nuclei (%) [6]: 16% and 23%
- Population Healthy Nuclei (%) [6]: 62% and 42%
- Population Hoechst High Intensity Objects (%) [6]: 24% and 21%
- Population Membrane Permeable-Phenotype (%) [6]: 1%
- Population Mitochondria Different-Phenotype (%) [6]: 6%
- Population Mitotic Cells (%) [6]: 57% and 62%
- Population Normal (%) [6]: 75% and 78%
- Population Pyknosed Nuclei (%) [6]: 21% and 33%
- Population Tubulin-Different-Phenotype (%) [6]: 23% and 27%
